# Assay outcomes deposited in PubChem by several laboratories.
# MPTP inh: mitochondrial permeability transition pore inhibitors, primary screen, biochemical, isolated mouse mitochondria, absorbance | Ca2+ swelling absorbance, 30 min | inhibition, % at 10 µM | 360,000 compounds, 1.4% hits | AID 602449, 2012;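 active = inhibition of 50% or more, scaled per plate between neutral and stimulator controls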;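 also: 0% = DMSO wells given calcium and 100% = 1 mM EGTA wells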
# TbMetRS inhib: T. brucei MetRS inhibitors, primary screen, biochemical, luminescence. 360,000 compounds, 0.4% hits. inhibition, % at 11.9 µM. methionyl-tRNA synthetase (Trypanosoma brucei brucei). purified T. brucei MetRS, ATP depletion, Kinase-Glo luminescence;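 active = inhibition above a per-plate cutoff of the control wells' mean inhibition plus 3 SD, cut at about 5.5% in these data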;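 also: 0% = DMSO wells median and 100% = median of wells with control inhibitor compound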
#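 Assay system: T. brucei methionyl-tRNA synthetase, purified | Medium: HEPES buffer with MgCl2, KCl, DTT, spermine, BSA, pyrophosphatase | Compound: 11.9 µM single point | Incubation: 15 min enzyme-compound preincubation, 2 h reaction, 10 min detection, 25 °C | Measured by: Kinase-Glo luciferase luminescence reporting remaining unconsumed ATP | Measure: % inhibition normalized to control-well medians | Replication: Singlicate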
# EBV gp42 inh: Epstein-Barr virus gp42 inhibitors, primary screen, biochemical, uHTS, fluorescence polarization; Glycoprotein 42 (Epstein-Barr virus (strain AG876)), Q1HVG2; Fluorescence polarization binding assay, mP read-out; inhibition, % (tested at 21.74 µM); 220,000 compounds, 0.42% hits; AID 1085, 2008; in the data active = inhibition above about 50%
# Target sequence (Q1HVG2 whole entry, looked up): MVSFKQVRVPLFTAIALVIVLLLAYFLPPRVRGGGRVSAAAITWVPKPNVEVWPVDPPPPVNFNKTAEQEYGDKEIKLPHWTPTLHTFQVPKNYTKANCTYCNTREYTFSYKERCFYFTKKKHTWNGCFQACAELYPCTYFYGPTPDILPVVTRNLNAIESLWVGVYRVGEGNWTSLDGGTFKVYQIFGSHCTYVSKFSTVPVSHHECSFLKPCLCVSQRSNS
# CHOP inh: inhibitors of CHOP promoter induction, primary screen, cell-based, unfolded protein response, luciferase reporter. CHO-K1 CHOP-promoter luciferase, tunicamycin-induced, 15-18 h. inhibition, % at 10 µM. 220,000 compounds, 3.8% hits. AID 2732, 2010;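 active = compounds that reduced the stress-induced luciferase reporter signal by more than about 70% of percent inhibition, limit read from the data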;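 also: 0% = tunicamycin plus vehicle and 100% = wells without tunicamycin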
# GRIN3A LBD mod: binders of NR3A ligand-binding domain, primary screen, biophysical, differential scanning fluorimetry, uHTS; NR3A LBD differential scanning fluorimetry, Tm shift; 0% = protein alone, 100% = glycine-bound protein; Tm shift relative to glycine control, % at 25 µM; 340,000 compounds, 2.5% hits; AID 1259313, 2017;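 active = melting temperature shift of at least 10% of the positive control shift, at one fixed dose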
# WT yeast gro inh: growth inhibition of WT strain, primary screen, mitochondrial fusion inhibitor project, WT and mutant strains, chemical genetic; mitochondrial fusion phenotypic screen; inhibition, % at 10 µM; 190,000 compounds, 2.1% hits; AID 1362, 2008; in the data active = inhibition above about 58%; tested in S. cerevisiae
# An asterisk follows results filed as active; nt = no result given. In the library only some 6.4% were active in any assay of this set; here they are far more common.
SMILES,MPTP inh,TbMetRS inhib,EBV gp42 inh,CHOP inh,GRIN3A LBD mod,WT yeast gro inh
Cn1cc[n+](C)c1P(=S)(c1ccccc1)c1ccccc1,-1.5,-0.6,-32.5,-5.0,0.7,2.6
O=C(/C=C/c1ccccc1)N1Cc2ccccc2-n2nncc2C1,-0.7,-0.1,nt,nt,nt,nt
CCC1CCCCN1P(=O)(c1ccc(C)o1)C(C)(C)C (centres undefined),-2.8,-0.6,-16.3,-6.3,3.7,-8.1
Cc1cccc(NC2=NCCCS2)c1,5.3,-0.5,-9.6,10.2,-0.1,nt
Cc1ccc(CN2C(=O)CN=C(c3ccccc3)c3ccccc32)cc1,1.4,-0.5,-16.6,22.9,-3.0,12.6
CCC(=NCc1ccco1)c1c(O)n(C2CCCCC2)c(=O)[nH]c1=O,-1.2,-0.7,-6.1,44.4,0.0,18.5
CCN1C[C@]2(COC(=O)c3ccccc3N)CC[C@H](OC)C34[C@@H]5C[C@H]6[C@H](OC)[C@@H]5[C@](O)(C[C@@H]6OC)[C@@](O)([C@H]13)[C@@H](OC)[C@@H]42,-0.3,-0.6,nt,nt,10.0*,nt
C=CCN1C(=O)NC(=O)/C(=C/C=C/c2ccccc2)C1=O,2.0,0.4,-8.9,15.1,2.6,-7.8
Cc1ccc([N+](=O)[O-])cc1,0.5,-0.9,nt,nt,0.1,nt
O=C(O)CCCOc1ccc(Cl)cc1Cl,-3.5,0.6,nt,nt,-2.4,nt
CN(C)c1nc(OCCNC(=O)COc2ccc(Cl)cc2Cl)nc(N2CCCCC2)n1,-2.1,-0.6,-6.3,94.2*,-2.0,9.9
Nc1ccnn1C1CCNCC1,-2.2,0.2,-7.1,-3.9,-1.9,2.2
Cc1cc(N(CCCl)CCCl)ccc1C=NNC(=O)Cc1cc(=O)oc2cc(O)ccc12,1.3,0.5,nt,nt,11.1*,nt
COc1cc2c(cc1OC)C13CCN4CC5=CCOC6CC(=O)N2C1C6C5C3C4 (centres undefined) (tested in a mixture with another compound),-1.6,0.1,nt,nt,0.9,nt
COC(=O)C(O)(c1ccc(NC(=O)c2cccs2)c(C)c1)C(F)(F)F (centres undefined),-0.8,-0.7,-6.8,-10.7,-3.7,nt
Cc1cc(N2CCCCC2)ccc1C=C1C(=O)N(C)C(=S)N(C)C1=O,0.3,-0.6,-23.5,-0.8,-1.6,9.2
C1=C(CCNCc2ccccc2)CCCC1,-1.1,-0.2,-22.4,52.0,11.2*,10.4
O=C(O)C1C2c3ccccc3C(=O)C1(C(=O)O)c1ccccc12 (centres undefined),-0.8,-0.1,nt,nt,1.9,nt
COC(=O)C1=C(c2cccc(OC)c2OC)C[C@@H]2CC[C@H]1N2C(=O)NCc1ccc(C(F)(F)F)cc1,0.8,0.0,nt,nt,0.6,nt
CC(=O)C1CCC2C3CCC4CC(O)CCC4(C)C3CCC12C (centres undefined),-0.5,-1.3,nt,nt,14.3*,nt
CCOP(=O)(OCC)C(NC(=O)Cc1ccccc1)C(Cl)(Cl)Cl (centres undefined),2.8,-0.4,-9.4,22.0,-1.2,-10.3
CCOP(=O)(OCC)C(NC(=O)CC(C)C)C(Cl)(Cl)Cl (centres undefined),1.6,-0.7,-2.2,70.7*,-0.2,-14.9
COc1cccc(CNC(=O)CCC(=O)N2C[C@H]3C[C@H](C2)c2cccc(=O)n2C3)c1OC,-2.6,-0.5,nt,nt,-0.5,nt
CC/C(=N\N1CCCCCC1)c1c(O)n(-c2ccc(C)cc2)c(=O)[nH]c1=O,-0.2,0.3,4.2,23.9,21.3*,13.6
O=C1C2(c3ccccc3)CN3CN(C2)CC1(c1ccccc1)C3,-0.2,-0.6,-0.5,8.2,2.4,-20.3
SMILES,MPTP inh,TbMetRS inhib,EBV gp42 inh,CHOP inh,GRIN3A LBD mod,WT yeast gro inh
CCOC(=O)c1ccc(NC(=O)c2c(O)[nH]c(=O)[nH]c2=O)cc1,-1.3,-0.9,76.7*,-11.0,2.3,24.4
Fc1ccc(CNCCc2ccccc2)cc1,-0.3,-0.9,3.5,-15.4,-2.1,-7.6
CCCCCCn1c(=O)c(C(=O)Nc2nnc(C)s2)c(O)c2ccccc21,nt,nt,4.6,52.4,nt,36.4
CCCCn1c(=O)c(C(=O)Nc2nnc(C(C)C)s2)c(O)c2ccccc21,nt,nt,-11.1,52.0,nt,69.1*
COc1cccc(-c2sc3ccccc3c2-c2ccc(OCCN3CCOCC3)cc2)c1,1.3,-0.3,nt,nt,14.8*,nt
CNC(=O)OCCc1nccn1C,-0.1,0.1,-8.3,-26.8,-5.0,3.8
Cc1ccc2c(c1)C1CN(C)CCC1N2C(=O)c1cccnc1Cl (centres undefined),0.6,-0.2,-27.3,-17.4,-0.5,nt
C[C@]12CCC(=O)C(O)=C1CC[C@@H]1[C@@H]2CC[C@]2(C)C(=O)CC[C@@H]12,3.5,0.7,-1.3,-4.7,11.5*,-4.8
CCn1nc(-c2ccccc2)nc2c(=O)n(C)c(=O)nc1-2,2.7,27.1*,97.9*,107.8*,-3.4,89.8
CCOC(=O)c1c(/N=C/c2c(O)n(-c3ccccc3F)c(=S)[nH]c2=O)sc2c1CCCC2,0.7,-0.6,129.9*,11.7,-6.0,-8.8
Cc1ccc2c(c1)C1CN(C)CCC1N2C(=O)c1cn(-c2ccccc2)nc1-c1ccccc1 (centres undefined),2.0,-0.7,9.2,5.9,-1.0,86.1*
C/C(=N\N1CCCCCC1)c1c(O)n(-c2ccc(C)cc2)c(=O)[nH]c1=O,-1.3,-0.9,-23.8,1.5,-1.5,5.0
Cc1cccc(NP(=O)(Oc2ccccc2)Oc2ccccc2)c1C,3.3,-0.1,nt,nt,-1.2,nt
CCN(CC)CCCN=C(C)c1c(O)n(C2CCCCC2)c(=O)[nH]c1=O,-1.2,-1.1,-8.7,6.0,2.5,8.4
COC(=O)c1ccc(NC(=O)CSc2nc3ccc(N4C(=O)C5C6C=CC(C6)C5C4=O)cc3s2)cc1 (centres undefined),5.6,1.1,-9.9,3.2,12.1*,7.2
C=C(C=O)C[C@@H]1C[C@H](O)C2OC3C[C@]4(C)OC5/C=C\CC6OC7C(CC=CCC6OC5CCCC4OC3CC2O1)OC1CC2OC3CC(=O)OC3C[C@@H](C)C[C@@]2(C)OC1C[C@@H]7C (some centres undefined),nt,nt,2.1,107.0*,8.7,nt
Cc1cccc(OP(=O)(Nc2ccc(F)cc2)Oc2cccc(C)c2)c1,0.3,0.3,-1.1,-11.3,-7.3,61.0*
Cc1cccc(OP(=O)(NCc2ccccc2)Oc2cccc(C)c2)c1,4.5,-0.5,18.1,64.8,16.6*,68.6*
Cc1ccc(-n2cc(CNC(C)Cc3cnccn3)c(-c3cccc(C)c3)n2)cc1 (centres undefined),2.9,-0.2,-14.1,35.1,-0.9,65.7*
COC(=O)C1C=C2c3cccc4[nH]cc(c34)CC2N(C)C1 (centres undefined),nt,nt,113.7*,-5.7,nt,nt
Clc1cccc(Cl)c1NC1=NCCS1,-2.3,0.0,nt,nt,nt,nt
